This passage reports IC50, inhibition and Activity results from ChEMBL document CHEMBL3785056, “New imidazoquinoxaline derivatives: Synthesis, biological evaluation on melanoma, effect on tubulin polymerization and structure-activity relationships” (Bioorg Med Chem, 2016).

Activity calls are given as the source filed them. The calls are words filed in the database; no cut-off is given here.

The subject of experiment [1] is A-375. In words: Antiproliferative activity against human A375 cells assessed as cell growth inhibition after 96 hrs by MTT assay. To be noted: A-375, 96 h. In kind it is functional, cell-based. In short, it runs like this: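 A375 cells in RPMI-1640 with 10% heat-inactivated FBS, 37 °C, 5% CO2, seeded 5000 cells/well and attached overnight. Exposed 96 h to […] in 1% DMSO/medium. MTT read at 570 nm after isopropanol/HCl solubilization. Survival given as % of vehicle control. IC50 taken from sigmoidal dose-response curves, at least three experiments in triplicate.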

Experiment [2] addresses Tubulin (Sus scrofa) (UniProt P02554+P02550). Description: Inhibition of pig brain tubulin polymerization at 5 uM by spectrophotometric analysis. The method, boiled down:
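Compound 5 µM final, DMSO as negative control. Polymerization at 37 °C followed by turbidity at 350 nm, with ice added after 45 min to check depolymerization. Given as % inhibition from three independent experiments.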

Experiment [3] concerns A-375. In words: Cell cycle arrest in human A375 cells assessed as effect on number of cells at G0/G1 phase after 24 hrs by propidium iodide staining based flow cytometric analysis. In kind it is functional. The method, boiled down: (§1)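 A375 cells treated 24 h, washed in PBS and pelleted at 400g, 4 °C. Pellet lysed in ice-cold hypotonic solution (PI 25 µg/ml, 0.1% trisodium citrate, RNase A, 0.1% Triton X-100) and held overnight on ice. DNA content read by flow cytometry, giving G0/G1, S and G2/M percentages.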
On the technique in general: Flow cytometry measures light scatter and fluorescence of single cells or particles in a stream.

For experiment [4], the system named is A-375. In words: Cell cycle arrest in human A375 cells assessed as effect on number of cells at S phase after 24 hrs by propidium iodide staining based flow cytometric analysis. Type of experiment: functional. In short, it runs like this:
as §1

Experiment [5] deals with A-375. Description: Cell cycle arrest in human A375 cells assessed as accumulation of cells at G2/M phase after 24 hrs by propidium iodide staining based flow cytometric analysis. Type of experiment: functional. The method, boiled down:
as §1

Sequence of Tubulin (Sus scrofa) (P02550 whole entry, looked up): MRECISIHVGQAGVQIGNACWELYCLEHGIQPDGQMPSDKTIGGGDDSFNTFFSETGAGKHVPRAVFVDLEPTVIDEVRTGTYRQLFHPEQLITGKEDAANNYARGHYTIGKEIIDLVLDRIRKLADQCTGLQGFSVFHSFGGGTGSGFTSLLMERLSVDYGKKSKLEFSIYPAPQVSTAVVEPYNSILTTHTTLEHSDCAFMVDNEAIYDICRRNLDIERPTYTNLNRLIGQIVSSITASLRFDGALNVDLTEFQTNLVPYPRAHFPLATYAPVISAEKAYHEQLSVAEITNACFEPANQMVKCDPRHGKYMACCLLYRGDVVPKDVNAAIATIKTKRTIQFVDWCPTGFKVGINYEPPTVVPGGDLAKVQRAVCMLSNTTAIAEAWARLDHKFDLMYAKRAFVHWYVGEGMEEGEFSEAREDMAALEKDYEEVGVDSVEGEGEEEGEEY
Sequence of Tubulin (Sus scrofa) (P02554 whole entry, looked up): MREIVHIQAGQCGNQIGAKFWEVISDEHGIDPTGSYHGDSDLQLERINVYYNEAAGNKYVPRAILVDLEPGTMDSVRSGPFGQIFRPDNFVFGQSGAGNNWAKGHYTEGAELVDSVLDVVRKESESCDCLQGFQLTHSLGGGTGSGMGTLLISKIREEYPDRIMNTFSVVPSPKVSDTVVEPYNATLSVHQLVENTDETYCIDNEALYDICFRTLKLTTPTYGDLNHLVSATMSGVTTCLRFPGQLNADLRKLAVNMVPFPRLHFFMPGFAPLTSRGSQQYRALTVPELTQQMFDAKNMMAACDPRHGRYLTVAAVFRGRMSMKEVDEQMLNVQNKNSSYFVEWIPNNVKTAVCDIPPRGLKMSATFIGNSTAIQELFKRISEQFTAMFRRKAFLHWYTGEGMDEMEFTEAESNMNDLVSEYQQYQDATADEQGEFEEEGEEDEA

As usually defined, the IC50 is the concentration at which inhibition is half-maximal. By inhibition is commonly meant how much of the control response was suppressed. `CNc1nc2ccccc2n2c(-c3cc(OC)cc(OC)c3)cnc12`: in experiment [1], the IC50 was 220 nM. The compound further yielded an inhibition in experiment [2] of 98.5%. Further, the Activity result in experiment [3], in experiment [4] and in experiment [5] was “Dose-dependent effect” in each case.

With `CNc1nc2ccccc2n2c(-c3cc(OC)ccc3OC)cnc12`, in experiment [1], the half-inhibitory concentration (IC50) is 1200 nM. This compound also registered an inhibition in experiment [2] of 3%.

On to `CNc1nc2ccccc2n2c(-c3c(OC)cc(OC)cc3OC)cnc12`, for which the IC50 in experiment [1] came to 2300 nM. Besides, the inhibition entry in experiment [2] was “inactive”.

Consider `CNc1nc2ccccc2n2c(-c3ccccc3OC)cnc12`, for which the inhibition entry in experiment [2] is “inactive”.

In the case of `CNc1nc2ccccc2n2c(-c3cccc(O)c3)cnc12`, the 50% inhibitory concentration (IC50) in experiment [1] is 1250 nM. In addition, in experiment [2], the inhibition entry was “inactive”.

In the case of `CNc1nc2ccccc2n2c(-c3ccc(OC)c(OC)c3)cnc12`, the IC50 in experiment [1] was 300 nM. For the same compound, the inhibition in experiment [2] is 63%.

Take `Nc1nc2ccccc2n2c(-c3cccc(O)c3)cnc12`: the IC50 in experiment [1] came out at 2400 nM. In experiment [2], the inhibition amounted to 11.3%.

As to `CNc1nc2ccccc2n2c(-c3ccc(OC)cc3)cnc12`, the inhibition in experiment [2] came out at 99%. Moreover, the Activity result in experiment [3], in experiment [4] and in experiment [5] was “Dose-dependent effect” each time.

Take `CNc1nc2ccccc2n2c(-c3cccc(OC)c3OC)cnc12`: the IC50 in experiment [1] is 5900 nM. For the same compound, in experiment [2], the inhibition result is “inactive”.

Consider `CNc1nc2ccccc2n2c(-c3cccc(OC)c3)cnc12`, for which the inhibition in experiment [2] is 84%. Besides, the Activity entry in experiment [3], in experiment [4] and in experiment [5] was “Dose-dependent effect” in each case.

Consider `CNc1nc2ccccc2n2c(-c3cc(OC)c(OC)c(OC)c3)cnc12`, for which the IC50 in experiment [1] worked out at 1800 nM. Further, the inhibition entry in experiment [2] is “inactive”.

For `CNc1nc2ccccc2n2c(-c3cccc(OC)c3O)cnc12`, the concentration for half-maximal inhibition (IC50) in experiment [1] is 77 nM. The compound also returned an inhibition in experiment [2] of 90%.

Turning to `COc1cccc(-c2cnc3c(N)nc4ccccc4n23)c1`, in experiment [1], the IC50 amounted to 200 nM. The compound also displayed an inhibition in experiment [2] of 41%.

As to `COc1cc2c(c(OC)c1OC)-c1ccc(OC)c(=O)cc1[C@@H](NC(C)=O)CC2` [COLCHICINE], the IC50 in experiment [1] is 10 nM.

For `CNc1nc2ccccc2n2c(-c3ccc(OC)c(OC)c3OC)cnc12`, the IC50 in experiment [1] was 1500 nM. In addition, the inhibition entry in experiment [2] is “inactive”.
